This is an account of results in ChEMBL document CHEMBL1132150, “Synthesis and evaluation of 3-trifluoromethyl-7-substituted-1,2,3, 4-tetrahydroisoquinolines as selective inhibitors of phenylethanolamine N-methyltransferase versus the alpha(2)-adrenoceptor” (J Med Chem, 1999).

Assay [1] concerns the target T1, Adrenergic receptor alpha-2 (Rattus norvegicus, UniProt P22086+P19328+P22909).
T1 sequence (P22086 whole entry): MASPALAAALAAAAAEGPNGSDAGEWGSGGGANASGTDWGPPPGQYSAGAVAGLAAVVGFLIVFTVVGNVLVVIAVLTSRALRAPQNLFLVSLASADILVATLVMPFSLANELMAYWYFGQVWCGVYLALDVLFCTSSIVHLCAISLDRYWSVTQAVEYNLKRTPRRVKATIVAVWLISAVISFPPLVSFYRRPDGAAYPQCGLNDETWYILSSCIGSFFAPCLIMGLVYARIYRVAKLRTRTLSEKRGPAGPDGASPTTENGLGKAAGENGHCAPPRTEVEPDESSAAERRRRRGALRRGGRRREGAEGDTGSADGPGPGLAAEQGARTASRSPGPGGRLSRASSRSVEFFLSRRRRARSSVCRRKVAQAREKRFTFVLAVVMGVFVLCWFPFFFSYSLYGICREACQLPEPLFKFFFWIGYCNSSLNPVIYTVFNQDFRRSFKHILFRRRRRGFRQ
T1 sequence (P19328 whole entry): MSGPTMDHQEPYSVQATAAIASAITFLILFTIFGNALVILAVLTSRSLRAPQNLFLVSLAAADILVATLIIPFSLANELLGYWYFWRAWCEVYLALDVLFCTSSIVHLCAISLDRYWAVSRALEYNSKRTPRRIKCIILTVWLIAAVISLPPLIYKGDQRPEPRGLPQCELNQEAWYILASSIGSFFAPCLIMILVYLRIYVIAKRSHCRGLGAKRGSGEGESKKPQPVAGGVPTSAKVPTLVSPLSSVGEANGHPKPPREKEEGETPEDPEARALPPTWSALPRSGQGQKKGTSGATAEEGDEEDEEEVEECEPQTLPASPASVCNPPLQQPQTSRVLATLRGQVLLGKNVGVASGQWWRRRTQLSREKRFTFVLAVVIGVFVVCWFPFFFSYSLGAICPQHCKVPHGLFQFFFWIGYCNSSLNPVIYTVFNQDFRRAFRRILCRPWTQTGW
T1 sequence (P22909 whole entry): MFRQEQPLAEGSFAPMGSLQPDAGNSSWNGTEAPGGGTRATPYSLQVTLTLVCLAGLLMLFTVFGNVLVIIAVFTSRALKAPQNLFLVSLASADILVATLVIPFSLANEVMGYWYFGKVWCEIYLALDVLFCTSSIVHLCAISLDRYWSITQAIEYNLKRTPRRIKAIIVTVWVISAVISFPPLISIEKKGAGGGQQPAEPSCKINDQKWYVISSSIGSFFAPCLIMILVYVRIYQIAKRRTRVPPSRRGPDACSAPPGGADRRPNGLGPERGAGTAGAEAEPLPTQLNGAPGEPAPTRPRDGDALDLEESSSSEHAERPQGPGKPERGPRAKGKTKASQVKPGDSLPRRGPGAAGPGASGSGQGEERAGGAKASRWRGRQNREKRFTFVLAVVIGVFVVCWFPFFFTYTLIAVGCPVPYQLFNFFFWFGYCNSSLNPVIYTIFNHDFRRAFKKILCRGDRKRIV
The assay is described as follows: The compound was tested in vitro for binding affinity against Alpha-2 adrenergic receptor using [3H]clonidine. The assay is classed as protein assay. Put shortly: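 Rat cortex membranes from male Sprague–Dawley rats, homogenized in ice-cold 50 mM Tris/HCl (pH 7.7 at 25 °C), washed by three 50000g spins. [³H]clonidine final 2.0 nM, varying inhibitor levels, 25 °C for 30 min. Filtration and scintillation counting. Nonspecific binding with 2 μM phentolamine. IC50 by log–probit analysis, Ki = IC50/(1 + [clonidine]/KD). Tested as HCl or HBr salts.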

Assay [2] has as its target T1, Adrenergic receptor alpha-2. The assay is described as follows: Compound was tested in vitro for binding affinity against Alpha-2 adrenergic receptor using [3H]clonidine. The format is protein assay. Put shortly:
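Rat (male Sprague–Dawley) cortex membranes, washed three times by centrifugation in 50 mM Tris/HCl pH 7.7, incubated 30 min at 25 °C with 2.0 nM [3H]clonidine and varied inhibitor concentrations. Bound ligand was collected by vacuum filtration and counted. Nonspecific binding was defined with 2 μM phentolamine. IC50 came from log–probit analysis, and Ki = IC50/(1+[clonidine]/KD).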

The nature of assay [3]: Selectivity determined by Ki of alpha 2 receptor / Ki of PNMT.
The target of assay [4] is T2, Phenylethanolamine N-methyltransferase (Bos taurus, UniProt P10938).
T2 sequence (P10938 whole entry): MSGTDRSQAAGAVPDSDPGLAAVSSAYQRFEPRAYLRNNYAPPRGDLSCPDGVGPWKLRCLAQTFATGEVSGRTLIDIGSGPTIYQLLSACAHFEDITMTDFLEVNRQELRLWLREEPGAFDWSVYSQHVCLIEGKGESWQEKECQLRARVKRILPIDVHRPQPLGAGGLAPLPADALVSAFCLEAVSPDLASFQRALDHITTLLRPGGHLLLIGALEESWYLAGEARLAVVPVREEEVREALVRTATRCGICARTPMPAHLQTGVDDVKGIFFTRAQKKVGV
The assay is described as follows: Inhibition of PNMT (Phenylethanolamine N-Methyltransferase) in vitro. Put shortly: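 Bovine adrenal PNMT, prepared through the isoelectric precipitation step, assayed radiochemically with phenylethanolamine as the variable substrate and [3H]AdoMet as methyl donor in phosphate buffer pH 8.0. Incubation was 30 min at 37 °C, quenched with borate pH 10, and product was extracted into toluene/isoamyl alcohol and counted. Three inhibitor concentrations spanning 5-fold were run in duplicate, and Ki came from a hyperbolic fit.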

Assay [5] has as its target T1, Adrenergic receptor alpha-2. The assay is described as follows: The compound was tested in vitro for binding affinity against Alpha-2 adrenergic receptor using [3H]clonidine, A precipitate was noted at 1000 uM. The format is protein assay.

In the case of `Clc1ccc2c(c1Cl)CNCCC2`, the Ki in assay [1] came out at 4.5 µM.

For the molecule `CS(=O)(=O)c1ccc2c(c1)CNC(CO)C2` (stereo not drawn), the Ki in assay [2] (read-out: Ki) is 660 µM. The Selectivity in assay [3] turned out to be 1000.

As for `CS(=O)(=O)c1ccc2c(c1)CNC(C(F)(F)F)C2` (stereo not drawn), the Selectivity in assay [3] was 110. Moreover, the affinity in assay [4], expressed as Ki, was 36 µM.

In assay [5], `FC(F)(F)C1Cc2ccc(Br)cc2CN1` (stereo not drawn) yielded a Ki greater than 1000 µM. In addition, the Selectivity in assay [3] is greater than 1900.

`FC(F)(F)C1Cc2ccccc2CN1` (stereo not drawn) yielded a Selectivity in assay [3] of 27. In addition, the affinity in assay [4] corresponds to a Ki of 15 µM.

Consider `O=[N+]([O-])c1ccc2c(c1)CNC(C(F)(F)F)C2` (stereo not drawn), for which the Ki was found to be 1400 µM in assay [2] and 2 µM in assay [4]. In assay [3], the Selectivity amounted to 700.

In the case of `Clc1ccc2c(c1Cl)CNCC2`, the Selectivity in assay [3] came out at 0.095. Further, the Ki in assay [4] was 0.22 µM.

The molecule `CCC1Cc2ccccc2CN1` (stereo not drawn) gave a Ki in assay [1] of 0.67 µM. The same molecule yielded a Selectivity in assay [3] of 0.028.

As for `OCC1Cc2ccccc2CN1` (stereo not drawn), the Ki in assay [2] (read-out: Ki) was determined as 6.6 µM. In assay [3], this molecule displayed a Selectivity of 6.

As for `COc1ccc2c3c([nH]c2c1)C=NCC3` [CGS-19281A], the Ki in assay [1] is 12 µM; in assay [4], 2.7 µM. This molecule gave a Selectivity in assay [3] of 4.4.

Consider `N#Cc1ccc2c(c1)CNC(C(F)(F)F)C2` (stereo not drawn), for which, in assay [3], the Selectivity was found to be 220.

`c1ccc2c(c1)CCNC2` showed a Selectivity in assay [3] of 0.035.

Turning to `COCC1Cc2ccccc2CN1` (stereo not drawn), in assay [2] (read-out: Ki), the inhibition constant (Ki) was 2.8 µM. Also, the Selectivity in assay [3] amounted to 0.3.

In assay [3], `CC1Cc2ccccc2CN1` (stereo not drawn) gave a Selectivity of 0.36.

As for `NS(=O)(=O)c1ccc2c(c1)CNC(CO)C2` (stereo not drawn), in assay [1] (read-out: Ki), the Ki stood at 1400 µM. This molecule returned a Selectivity in assay [3] of 4100.

Broadly, the Ki is the equilibrium dissociation constant of an inhibitor or competing ligand from its target.
